Calls of active or inactive are those of the source. The rule behind the calls is not given here.
Assays:
Plasma [1] = assay: AUClast in mouse plasma at 10 mg/kg, ip; assay type: ADME, organism-based; set-up: dose 10 mg/kg, route intraperitoneal, time 0 - last; details: in vivo
How it was run: (§1)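 Mouse pharmacokinetics after a single 10 mpk intraperitoneal dose. Plasma and brain were sampled at 0, 0.083, 0.25, 0.5, 1, 2, 4, 8, 12 and 24 h. Concentrations are reported as the mean of N=3 at each time point, in ng/mL or nM for plasma and ng/g or nmol/g for brain.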

Neuropeptide S receptor [2] = molecular target: T1, Neuropeptide S receptor (Homo sapiens, UniProt Q6W5P4); assay: Displacement of [125I]Tyr10-NPS from human neuropeptide S receptor expressed in CHO cells after 1.5 hrs by liquid scintillation counting; assay type: cell-based
T1 sequence (Q6W5P4 whole entry): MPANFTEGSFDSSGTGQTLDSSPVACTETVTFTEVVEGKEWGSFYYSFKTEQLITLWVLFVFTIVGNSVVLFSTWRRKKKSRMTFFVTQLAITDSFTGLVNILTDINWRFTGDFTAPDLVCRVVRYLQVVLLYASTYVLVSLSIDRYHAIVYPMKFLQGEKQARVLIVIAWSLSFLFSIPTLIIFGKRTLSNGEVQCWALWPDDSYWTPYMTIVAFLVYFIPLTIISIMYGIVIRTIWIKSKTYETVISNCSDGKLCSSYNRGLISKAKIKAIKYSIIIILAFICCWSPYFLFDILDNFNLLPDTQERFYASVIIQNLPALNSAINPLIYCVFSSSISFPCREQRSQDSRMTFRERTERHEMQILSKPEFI
How it was run: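 Whole CHO cells stably expressing human NPSR at 90–95% confluency in 24-well plates. Cells were incubated with 0.15 nM [125I]Y10-NPS plus increasing compound or unlabeled NPS in DMEM/0.1% BSA, 20°C, 1.5 hr. Nonspecific binding was defined with 1 µM unlabeled human NPS. Cells were washed, lysed in 1 N NaOH and counted by liquid scintillation. IC50 from one experiment in duplicate.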

Rattus norvegicus [3] = assay: Inhibition of alcohol-induced ERK-phosphorylation in rat in central amygdala at 1 mg/kg, ip; assay type: functional, organism-based; set-up: dose 1 mg/kg
Neuropeptide S receptor [4] = molecular target: T1, Neuropeptide S receptor; assay: Antagonist activity at neuropeptide S receptor (unknown origin) expressed in CHO cells assessed as inhibition of NPS-induced ERK activation after 20 mins by HTRF assay; assay type: cell-based
Brain [5] = assay: Drug level in mouse brain at 10 mg/kg, ip after 4 hrs; assay type: ADME, organism-based; set-up: dose 10 mg/kg, route intraperitoneal; details: in vivo; how it was run: as §1
Rattus norvegicus [6] = assay: Toxicity in Wistar rat administered daily; assay type: organism-based; details: in vivo
Brain [7] = assay: Drug level in mouse brain at 10 mg/kg, ip after 2 hrs; assay type: ADME, organism-based; set-up: dose 10 mg/kg, route intraperitoneal; details: in vivo; how it was run: as §1
[8] = Metabolic stability in mouse liver microsomes assessed as compound remaining after 30 mins in presence NADPH; assay type: ADME, Microsome; details: read-out: Stability
How it was run: (§2)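 Compound was incubated with mouse liver microsomes, and percent parent remaining was determined at 15, 30 and 60 min. Values are means from a single experiment run in duplicate.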

[9] = Plasma concentration in mouse at 10 mg/kg, ip after 12 hrs; assay type: ADME, organism-based; set-up: dose 10 mg/kg, route intraperitoneal; how it was run: as §1
[10] = Cmax in mouse brain at 10 mg/kg, ip; assay type: ADME, organism-based; set-up: dose 10 mg/kg, route intraperitoneal; how it was run: as §1
[11] = Plasma concentration in mouse at 10 mg/kg, ip after 2 hrs; assay type: ADME, organism-based; set-up: dose 10 mg/kg, route intraperitoneal; how it was run: as §1
[12] = Metabolic stability in mouse liver microsomes assessed as compound remaining after 30 mins in absence NADPH; assay type: ADME, Microsome; details: read-out: Stability; how it was run: as §2
Mu-type opioid receptor [13] = molecular target: T2, Mu-type opioid receptor (Homo sapiens, UniProt P35372); assay: Displacement of radiolabeled DAMGO from human recombinant mu opioid receptor expressed in […] at 10 uM; assay type: cell-based
Plasma [14] = assay: Tmax in mouse plasma at 10 mg/kg, ip; assay type: ADME, organism-based; set-up: dose 10 mg/kg, route intraperitoneal; details: in vivo; how it was run: as §1
[15] = Plasma concentration in mouse at 10 mg/kg, ip after 24 hrs; assay type: ADME, organism-based; set-up: dose 10 mg/kg, route intraperitoneal; how it was run: as §1
[16] = Plasma concentration in mouse at 10 mg/kg, ip after 0.083 hrs; assay type: ADME, organism-based; set-up: dose 10 mg/kg, route intraperitoneal; how it was run: as §1
Brain [17] = assay: Drug level in mouse brain at 10 mg/kg, ip after 0.083 hrs; assay type: ADME, organism-based; set-up: dose 10 mg/kg, route intraperitoneal; details: in vivo; how it was run: as §1
Brain [18] = assay: Drug level in mouse brain at 10 mg/kg, ip after 24 hrs; assay type: ADME, organism-based; set-up: dose 10 mg/kg, route intraperitoneal; details: in vivo; how it was run: as §1
[19] = Plasma concentration in mouse at 10 mg/kg, ip after 1 hrs; assay type: ADME, organism-based; set-up: dose 10 mg/kg, route intraperitoneal; how it was run: as §1
Brain [20] = assay: Drug level in mouse brain at 10 mg/kg, ip after 8 hrs; assay type: ADME, organism-based; set-up: dose 10 mg/kg, route intraperitoneal; details: in vivo; how it was run: as §1
[21] = Metabolic stability in mouse liver microsomes assessed as compound remaining after 15 mins in absence NADPH; assay type: ADME, Microsome; details: read-out: Stability; how it was run: as §2
Brain [22] = assay: AUClast in mouse brain at 10 mg/kg, ip; assay type: ADME, organism-based; set-up: time 0 - last, dose 10 mg/kg, route intraperitoneal; details: in vivo; how it was run: as §1
Brain [23] = assay: Drug level in mouse brain at 10 mg/kg, ip after 1 hrs; assay type: ADME, organism-based; set-up: dose 10 mg/kg, route intraperitoneal; details: in vivo; how it was run: as §1
Brain [24] = assay: Tmax in mouse brain at 10 mg/kg, ip; assay type: ADME, organism-based; set-up: dose 10 mg/kg, route intraperitoneal; details: in vivo; how it was run: as §1
Brain [25] = assay: Drug level in mouse brain at 10 mg/kg, ip after 0.5 hrs; assay type: ADME, organism-based; set-up: dose 10 mg/kg, route intraperitoneal; details: in vivo; how it was run: as §1
[26] = Plasma concentration in mouse at 10 mg/kg, ip after 8 hrs; assay type: ADME, organism-based; set-up: dose 10 mg/kg, route intraperitoneal; how it was run: as §1
Brain [27] = assay: Drug level in mouse brain at 10 mg/kg, ip after 0.25 hrs; assay type: ADME, organism-based; set-up: dose 10 mg/kg, route intraperitoneal; details: in vivo; how it was run: as §1
[28] = Plasma concentration in mouse at 10 mg/kg, ip after 4 hrs; assay type: ADME, organism-based; set-up: dose 10 mg/kg, route intraperitoneal; how it was run: as §1
[29] = Ratio of AUC in brain to AUC in plasma in mouse at 10 mg/kg, ip; assay type: ADME, organism-based; set-up: dose 10 mg/kg, route intraperitoneal; details: brain and plasma, read-out: Ratio AUC; how it was run: as §1
Rattus norvegicus [30] = assay: Anorectic activity in Wistar rat assessed as […] of NPS-induced reduction of food intake at 20 ug, icv after 15 to 60 mins; assay type: functional, organism-based
[31] = Metabolic stability in mouse liver microsomes assessed as compound remaining after 60 mins in presence NADPH; assay type: ADME, Microsome; details: read-out: Stability; how it was run: as §2
Neuropeptide S receptor [32] = molecular target: T1, Neuropeptide S receptor; assay: Antagonist activity at neuropeptide S receptor (unknown origin) expressed in CHO cells assessed as cAMP level after 30 mins by […] assay; assay type: functional, cell-based; details: read-out: IC50
How it was run: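 CHO cells stably expressing NPSR, 1800 cells/well in 1536-well format, seeded overnight at 37°C in medium without Geneticin. Stimulation buffer (PBS, 0.1% BSA, 0.05% Tween-20, 500µM Ro 20-1724, EC80 NPS) was added for 30 min at 37°C. cAMP was read by HTRF (d2-cAMP/cryptate anti-cAMP in lysis buffer, 30 min). IC50 is the mean with SD of two independent experiments, each run in duplicate.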

[33] = Plasma concentration in mouse at 10 mg/kg, ip after 0.25 hrs; assay type: ADME, organism-based; set-up: dose 10 mg/kg, route intraperitoneal; how it was run: as §1
Plasma [34] = assay: Half life in mouse plasma at 10 mg/kg, ip; assay type: ADME, organism-based; set-up: dose 10 mg/kg, route intraperitoneal; details: in vivo; how it was run: as §1
[35] = Metabolic stability in mouse liver microsomes assessed as compound remaining after 60 mins in absence NADPH; assay type: ADME, Microsome; details: read-out: Stability; how it was run: as §2
Neuropeptide S receptor [36] = molecular target: T1, Neuropeptide S receptor; assay: Antagonist activity at neuropeptide S receptor (unknown origin) expressed in CHO cells assessed as inhibition of NPS-induced calcium mobilization after 10 mins by fluorescence assay; assay type: functional, cell-based; details: read-out: IC50
How it was run: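 CHO-NPSR cells, 2000/well in 1536-well plates, incubated overnight, then loaded with no-wash calcium dye for 1 h at 37°C. Compound in DMSO was added for 10 min. Baseline fluorescence was recorded 6 s at 1 Hz, then EC80 NPS in stimulation buffer was added and recording continued 4 min at 1 Hz on a kinetic reader. IC50 is the mean with SD of two independent experiments in duplicate.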

Brain [37] = assay: Drug level in mouse brain at 10 mg/kg, ip after 12 hrs; assay type: ADME, organism-based; set-up: dose 10 mg/kg, route intraperitoneal; details: in vivo; how it was run: as §1
[38] = Plasma concentration in mouse at 10 mg/kg, ip after 0.5 hrs; assay type: ADME, organism-based; set-up: dose 10 mg/kg, route intraperitoneal; how it was run: as §1
Mu-type opioid receptor [39] = molecular target: T2, Mu-type opioid receptor; assay: Displacement of radiolabeled DAMGO from human recombinant mu opioid receptor expressed in OPRM1 cells; assay type: cell-based
[40] = Metabolic stability in mouse liver microsomes assessed as compound remaining after 15 mins in presence NADPH; assay type: ADME, Microsome; details: read-out: Stability; how it was run: as §2
Plasma [41] = assay: AUC (infinity) in mouse plasma at 10 mg/kg, ip; assay type: ADME, organism-based; set-up: time infinity, dose 10 mg/kg, route intraperitoneal; details: in vivo; how it was run: as §1
Plasma [42] = assay: Cmax in mouse plasma at 10 mg/kg, ip; assay type: ADME, organism-based; set-up: dose 10 mg/kg, route intraperitoneal; details: in vivo; how it was run: as §1

T2 sequence (P35372 whole entry): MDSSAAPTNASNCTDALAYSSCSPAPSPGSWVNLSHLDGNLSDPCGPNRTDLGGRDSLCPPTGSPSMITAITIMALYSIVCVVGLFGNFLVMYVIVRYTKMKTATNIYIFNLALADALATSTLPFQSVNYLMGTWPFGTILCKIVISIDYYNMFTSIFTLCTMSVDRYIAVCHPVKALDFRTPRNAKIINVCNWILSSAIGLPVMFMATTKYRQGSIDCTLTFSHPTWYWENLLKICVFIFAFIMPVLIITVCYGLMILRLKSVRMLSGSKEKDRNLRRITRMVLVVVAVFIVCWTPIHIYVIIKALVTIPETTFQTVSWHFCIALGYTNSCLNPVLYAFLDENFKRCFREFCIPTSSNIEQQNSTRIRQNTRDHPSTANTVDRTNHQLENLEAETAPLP

Structure (SMILES): Cc1c(P(=S)(c2ccccc2)c2ccccc2)n2ccccc2[n+]1C/C=C/c1ccccc1.[Br-]
- AUClast (Plasma [1]): 2240 ng·h/mL
- IC50 (Neuropeptide S receptor [2]): 3.5 nM
- inhibition (Rattus norvegicus [3]): Active
- IC50 (Neuropeptide S receptor [4]): 1.3 nM
- Drug uptake (Brain [5]): 53 nmol/g
- Activity (Rattus norvegicus [6]): Non-toxic
- Drug uptake (Brain [7]): 57 nmol/g
- remaining at 0.5 h [8]: 46%
- concentration at 12 h [9]: 126 nM
- Cmax [10]: 43 ng/mL
- concentration at 2 h [11]: 386 nM
- remaining at 0.5 h [12]: 102%
- inhibition (Mu-type opioid receptor [13]): > 90%
- Tmax (Plasma [14]): 4.98 min
- concentration at 24 h [15]: 54 nM
- concentration at 0.083 h [16]: 1500 nM
- Drug uptake (Brain [17]): 30 nmol/g
- Drug uptake (Brain [18]): 52 nmol/g
- concentration at 1 h [19]: 556 nM
- Drug uptake (Brain [20]): 60 nmol/g
- remaining at 0.25 h [21]: 102%
- AUClast (Brain [22]): 746 ng·h/mL
- Drug uptake (Brain [23]): 44 nmol/g
- Tmax (Brain [24]): 12 h
- Drug uptake (Brain [25]): 53 nmol/g
- concentration at 8 h [26]: 214 nM
- Drug uptake (Brain [27]): 52 nmol/g
- concentration at 4 h [28]: 245 nM
- Kp [29]: 33
- Activity (Rattus norvegicus [30]): Active
- remaining at 1 h [31]: 26%
- IC50 (Neuropeptide S receptor [32]): 45 nM
- concentration at 0.25 h [33]: 1320 nM
- t1/2 (Plasma [34]): 8.8 h
- remaining at 1 h [35]: 102%
- IC50 (Neuropeptide S receptor [36]): 0.96 nM
- Drug uptake (Brain [37]): 93 nmol/g
- concentration at 0.5 h [38]: 1150 nM
- IC50 (Mu-type opioid receptor [39]): 580 nM
- remaining at 0.25 h [40]: 72%
- AUC (Plasma [41]): 2560 ng·h/mL
- Cmax (Plasma [42]): 700 ng/mL
